Data as given in ChEMBL document CHEMBL1140408 (J Med Chem, 2005).

target: T1, Transient receptor potential cation channel subfamily V member 1 (Rattus norvegicus, UniProt O35433); test: Inhibitory effect on capsaicin (0.5 uM)-induced calcium uptake in rat DRG neurons upon incubation at RT for 10 minutes
Procedure, shortened: (§1)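 Neonatal Sprague–Dawley rat DRG neurons, dissociated with collagenase/trypsin and cultured 3 days with 200 ng/mL NGF (cytosine arabinoside for the first 2 days), were washed in Ca/Mg-free HBSS with 10 mM HEPES at pH 7.4. They were then given 45Ca2+ (10 µCi/mL), 0.5 µM capsaicin and compound for 10 min at room temperature, SDS-lysed and scintillation-counted.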

T1 sequence (O35433 whole entry): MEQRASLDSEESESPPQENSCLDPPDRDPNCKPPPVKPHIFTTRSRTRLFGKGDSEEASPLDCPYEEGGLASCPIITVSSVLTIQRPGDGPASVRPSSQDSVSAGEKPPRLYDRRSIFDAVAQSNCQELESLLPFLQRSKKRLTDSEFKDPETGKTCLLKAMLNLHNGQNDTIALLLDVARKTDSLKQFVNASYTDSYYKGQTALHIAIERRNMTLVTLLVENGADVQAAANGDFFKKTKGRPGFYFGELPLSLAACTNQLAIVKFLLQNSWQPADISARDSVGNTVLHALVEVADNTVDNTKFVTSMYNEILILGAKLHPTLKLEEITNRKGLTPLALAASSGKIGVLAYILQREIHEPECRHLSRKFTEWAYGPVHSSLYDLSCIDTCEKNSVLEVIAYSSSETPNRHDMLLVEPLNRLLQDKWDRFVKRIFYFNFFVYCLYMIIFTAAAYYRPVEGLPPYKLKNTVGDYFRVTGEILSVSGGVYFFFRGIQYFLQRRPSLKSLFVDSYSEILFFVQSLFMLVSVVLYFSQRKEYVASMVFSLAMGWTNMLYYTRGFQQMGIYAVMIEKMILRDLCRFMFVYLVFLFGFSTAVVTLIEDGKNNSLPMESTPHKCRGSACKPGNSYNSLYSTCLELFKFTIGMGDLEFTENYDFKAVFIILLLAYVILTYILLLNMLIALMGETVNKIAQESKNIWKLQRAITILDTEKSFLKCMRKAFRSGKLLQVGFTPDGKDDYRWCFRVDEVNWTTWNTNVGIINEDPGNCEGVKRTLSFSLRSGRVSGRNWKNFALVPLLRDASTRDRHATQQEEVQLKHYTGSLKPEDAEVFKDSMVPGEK

| IC50 [nM] | Compound |
| --- | --- |
| 71 | CC(C)(C)c1ccc(CNC(=S)NCc2ccc(NS(C)(=O)=O)c([N+](=O)[O-])c2)cc1 |
| 5900 | CC(C)(C)c1ccc(C/N=C(\S)NCc2ccc(NS(C)(=O)=O)c(C#N)c2)cc1 |
| 370 | CC(C)(C)c1ccc(CCNC(=S)NCc2ccc(NS(C)(=O)=O)c(F)c2)cc1 |
| 2600 | CS(=O)(=O)Nc1ccc(CN=C(S)NCc2cccc3ccccc23)cc1F |
| > 30000 | CCOC(=O)CNc1ccc(CNC(=S)NCc2ccc(C(C)(C)C)cc2)cc1F |
| 790 | CC(C)(C)c1ccc(CNC(=S)NCc2ccc3nc[nH]c3c2)cc1 |
| 80 | CC(C)(C)c1ccc(C/N=C(\S)NCc2ccc(NS(C)(=O)=O)c(Br)c2)cc1 |
| 200 | CC(C)(C)c1cc(CNC(=S)NCc2ccc(NS(C)(=O)=O)c(F)c2)cc(C(C)(C)C)c1 |
| 570 | CS(=O)(=O)Nc1ccc(C/N=C(\S)NCc2ccc(Br)cc2)cc1F |
| 41 | CC(C)(C)c1ccc(CNC(=S)NCc2ccc(NS(C)(=O)=O)c(I)c2)cc1 |
| 1500 | Cc1ccc(C/N=C(\S)NCc2ccc(NS(C)(=O)=O)c(F)c2)cc1 |
| > 30000 | CC(C)(C)c1ccc(C/N=C(\S)NCc2ccc(NS(C)(=O)=O)c(C(=O)NO)c2)cc1 |
| 6200 | CCOC(=O)N/C(=N\Cc1ccc(NS(C)(=O)=O)c(F)c1)NCc1ccc(C(C)(C)C)cc1 |
| 1100 | CCc1ccc(C/N=C(\S)NCc2ccc(NS(C)(=O)=O)c(F)c2)cc1 |
| 630 | CS(=O)(=O)Nc1ccc(C/N=C(\S)NCc2ccc(I)cc2)cc1F |
| > 30000 | CONC(=O)c1cc(C/N=C(\S)NCc2ccc(C(C)(C)C)cc2)ccc1NS(C)(=O)=O |
| 2500 | CS(=O)(=O)Nc1ccc(C/N=C(\S)NC(c2ccccc2)c2ccccc2)cc1F |
| 1100 | CS(=O)(=O)Nc1ccc(C/N=C(\S)Nc2c3ccccc3cc3ccccc23)cc1F |

| IC50 [nM] | Compound |
| --- | --- |
| > 30000 | CC(C)(C)c1ccc(CNC(=S)NCc2ccc(NC(=O)C(F)(F)F)c(F)c2)cc1 |
| > 30000 | CC(C)(C)NC(=S)NCc1ccc(NS(C)(=O)=O)c(F)c1 |
| 50 | CC(C)(C)c1ccc(CNC(=S)NCc2ccc3nn[nH]c3c2)cc1 |
| 470 | CCCCc1ccc(CNC(=S)NCc2ccc(NS(C)(=O)=O)c(F)c2)cc1 |
| 520 | CC(C)c1ccc(C/N=C(\S)NCc2ccc(NS(C)(=O)=O)c(F)c2)cc1 |
| 1600 | CC(C)(C)c1ccc(N/C(S)=N/Cc2ccc(NS(C)(=O)=O)c(F)c2)cc1 |
| 10900 | COCC(=O)Nc1ccc(CNC(=S)NCc2ccc(C(C)(C)C)cc2)cc1F |
| 670 | Cc1ccccc1C/N=C(\S)NCc1ccc(NS(C)(=O)=O)c(F)c1 |
| 1300 | Cc1cccc(CNC(=S)NCc2ccc(NS(C)(=O)=O)c(F)c2)c1 |
| 1800 | CC(C)(C)c1ccc(CNC(=S)NCc2ccc3[nH]ccc3c2)cc1 |
| 730 | CC(C)(C)c1ccc(C/N=C(\NC#N)NCc2ccc(NS(C)(=O)=O)c(F)c2)cc1 |
| > 30000 | CCOC(=O)Nc1ccc(C/N=C(\S)NCc2ccc(C(C)(C)C)cc2)cc1F |
| > 30000 | CC(C)OC(=O)c1cc(C/N=C(\S)NCc2ccc(C(C)(C)C)cc2)ccc1NS(C)(=O)=O |
| > 30000 | CS(=O)(=O)Nc1ccc(CNC(=S)NCc2ccc(-c3ccccc3)cc2)cc1F |
| 3600 | COC(=O)CNc1ccc(CNC(=S)NCc2ccc(C(C)(C)C)cc2)cc1F |
| 460 | CCCc1ccc(CNC(=S)NCc2ccc(NS(C)(=O)=O)c(F)c2)cc1 |
| 2000 | CC(C)(C)c1ccc(CCC/N=C(\S)NCc2ccc(NS(C)(=O)=O)c(F)c2)cc1 |
| > 30000 | CC(C)(C)c1ccc(C(C)(C)/N=C(\S)NCc2ccc(NS(C)(=O)=O)c(F)c2)cc1 |

target: T1, Transient receptor potential cation channel subfamily V member 1; test: Inhibitory effect on capsaicin (0.5 uM)-induced calcium uptake in rat DRG neurons upon incubation at RT for 10 minutes; NE=Not effective; procedure, shortened: as §1

| IC50 | Compound |
| --- | --- |
| Not Active | CC(C)(C)c1ccccc1C/N=C(\S)NCc1ccc(NS(C)(=O)=O)c(F)c1 |
| Not Active | CC(C)(C)c1ccc(C/N=C(\S)NCc2ccc(N)c(F)c2)cc1 |
| Not Active | COC(=O)Nc1ccc(C/N=C(\S)NCc2ccc(C(C)(C)C)cc2)cc1F |

target: T1, Transient receptor potential cation channel subfamily V member 1; test: Inhibitory effect on capsaicin (0.5 uM)-induced calcium uptake in rat DRG neurons upon incubation at RT for 10 minutes; NE = Not effective; procedure, shortened: as §1

| IC50 | Compound |
| --- | --- |
| Not Active | CC(C)(C)c1ccc(C/N=C(\S)NCc2ccc(NCC(=O)O)c(F)c2)cc1 |
| Not Active | CC(C)(C)c1ccc(C/N=C(\S)NCc2ccc3c(c2)OCO3)cc1 |

target: T2, Transient receptor potential cation channel subfamily V member 1 (Homo sapiens, UniProt Q8NER1); test: Concentration required to inhibit [3H]RTX radioligand binding towards transient receptor potential cation channel (subfamily V, member 1) expressed in chinese hamster ovary cells; assay type: cell-based, CHO
T2 sequence (Q8NER1 whole entry): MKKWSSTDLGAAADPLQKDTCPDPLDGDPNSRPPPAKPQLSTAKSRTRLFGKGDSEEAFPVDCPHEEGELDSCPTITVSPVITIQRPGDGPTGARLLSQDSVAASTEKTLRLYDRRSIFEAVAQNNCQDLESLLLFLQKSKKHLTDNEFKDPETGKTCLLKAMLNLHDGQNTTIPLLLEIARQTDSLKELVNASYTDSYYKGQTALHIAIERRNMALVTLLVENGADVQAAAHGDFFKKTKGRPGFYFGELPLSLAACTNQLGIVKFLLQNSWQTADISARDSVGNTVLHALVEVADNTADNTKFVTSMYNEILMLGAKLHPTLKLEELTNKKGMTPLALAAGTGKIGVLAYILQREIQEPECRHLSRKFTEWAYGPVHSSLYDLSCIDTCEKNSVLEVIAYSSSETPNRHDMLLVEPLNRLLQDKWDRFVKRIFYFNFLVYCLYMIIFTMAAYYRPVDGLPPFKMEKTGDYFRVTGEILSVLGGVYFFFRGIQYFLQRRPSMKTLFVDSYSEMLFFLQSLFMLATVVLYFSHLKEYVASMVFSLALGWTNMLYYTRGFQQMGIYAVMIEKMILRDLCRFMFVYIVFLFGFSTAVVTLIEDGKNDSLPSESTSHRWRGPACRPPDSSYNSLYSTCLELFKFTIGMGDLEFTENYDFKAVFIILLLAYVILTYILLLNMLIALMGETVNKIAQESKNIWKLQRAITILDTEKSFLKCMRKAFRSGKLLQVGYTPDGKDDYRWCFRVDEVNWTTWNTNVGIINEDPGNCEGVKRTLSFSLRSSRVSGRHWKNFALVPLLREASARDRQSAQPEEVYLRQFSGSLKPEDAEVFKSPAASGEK

| IC50 [nM] | Compound |
| --- | --- |
| 54 | CC(C)(C)c1ccc(CNC(=S)NCc2ccc(NS(C)(=O)=O)c(F)c2)cc1 |

target: T2, Transient receptor potential cation channel subfamily V member 1; test: Concentration required to antagonized capsaicin-induced calcium uptake at the transient receptor potential cation channel (subfamily V member 1) expressed in chinese hamster ovary cells; assay type: cell-based, CHO

| EC50 [nM] | Compound |
| --- | --- |
| 8 | CC(C)(C)c1ccc(CNC(=S)NCc2ccc(NS(C)(=O)=O)c(F)c2)cc1 |
